A short description of series [1]: folding enthalpy; higher = less favourable; fluorescence melt of hairpins on a sequencing array, two-state fit. The note with it: sodium 0.088 M. In short, it runs like this:
(§1)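 To match UV melts, fitted temperatures were raised by 9.35 °C. These fits were bootstrapped two-state models that gave melting temperature and folding enthalpy, combined by inverse variance over four replicates. The input was normalised Cy3 fluorescence of library hairpins with annealed Cy3 and quencher oligos on a sequenced MiSeq flow cell, imaged in 50 mM Na-HEPES pH 8.0, 25 mM NaCl in 2.5 °C steps up to 60 °C.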

A short description of series [2]: melting temperature; fluorescence melt of hairpins on a sequencing array, two-state fit, raised by 9.35 °C to match UV melts. The note with it: sodium 0.088 M. In short, it runs like this:
as §1

The source of these data is the array DNA melting data of Ke et al. (doi:10.1101/2024.01.08.574731).

GCAGCCACGAAAGTGTGC (((..(((....)))))): the folding enthalpy in series [1] was -12.5 kcal/mol. Besides, the Tm in series [2] worked out at 40.2 °C.
The corresponding values for GGTGGAACGAAAGTTACC (((..(((....)))))) are -17.3 kcal/mol and 36.5 °C.
GTCGGTCGAAAGACAGAC (((.(((....))).))): the folding enthalpy in series [1] is -37.8 kcal/mol. Also, in series [2], the Tm was determined as 57.8 °C.
For the sequence GCGCCCCGAAAGGGCCGC (((.(((....))).))), the folding enthalpy in series [1] was -19.8 kcal/mol. In series [2], the Tm stood at 61.2 °C.
The corresponding values for GATCGGCTTACCGATC ((((((....)))))) are -35.4 kcal/mol and 57.7 °C.
The corresponding values for GCAATGCGAAAGCATCGC ((.((((....)))).)) are -21.4 kcal/mol and 58.1 °C.
The matching figures for GGTGTCGAAAGACGAACC ((((((....)))..))): -18.8 kcal/mol and 40.9 °C.
Take GACACTGCGAAAGCAGTC (((..(((....)))))): in series [1], the folding enthalpy was -8.12 kcal/mol. In addition, the Tm in series [2] amounted to 31.4 °C.
The corresponding values for GGTCACGAAAGTGGCACC ((((((....)))..))) are -11.7 kcal/mol and 47.6 °C.
The matching figures for GTCCTTGCGAAAGCAGAC (((..(((....)))))): -12.3 kcal/mol and 32.3 °C.
The corresponding values for GAGACTGGAAACAGTTTC ((.((((....)))).)) are -29.6 kcal/mol and 38.8 °C.
For GTTCGCGAAAGCGAGAAC ((((((....)))..))), the folding enthalpy in series [1] was -9.97 kcal/mol. In addition, the Tm in series [2] came out at 42.3 °C.
Consider GATCCGCTTCGGATC ((((((...)))))), for which, in series [1], the folding enthalpy is -39 kcal/mol. In addition, the Tm in series [2] worked out at 58.6 °C.
Regarding GATTGTGGAAACATGATC (((..((....))..))), the folding enthalpy in series [1] is -18 kcal/mol. In series [2], the Tm came to 31.2 °C.
As to GCAAGGCGAAAGCCTGGC ((.((((....)))).)), in series [1], the folding enthalpy is -23.1 kcal/mol. Further, the Tm in series [2] turned out to be 68.9 °C.
The matching figures for GGAAATGGAAACATTTTC (.(((((....))))).): -33.7 kcal/mol and 38.5 °C.
Take GCAGACGAAAGTCTCTGC ((((((....)))..))): the folding enthalpy in series [1] is -14.8 kcal/mol. In addition, in series [2], the Tm is 44.1 °C.
Regarding GAGTACGAAAGTAGGCTC ((((((....)))..))), the folding enthalpy in series [1] was -19.6 kcal/mol. The Tm in series [2] was 36.1 °C.
The corresponding values for GATCGGAACACCGATC ((((((....)))))) are -39.9 kcal/mol and 55.2 °C.
The matching figures for GATCCATTTTTGGATC ((((((....)))))): -39.5 kcal/mol and 54 °C.
The matching figures for GAATCTGGAAACAGATTC (((((((....))))))): -49.8 kcal/mol and 55.6 °C.
As for GACCCGGGAAACCGGATC ((.((((....)))).)), the folding enthalpy in series [1] was -16.3 kcal/mol. Besides, the Tm in series [2] was determined as 43.2 °C.
The corresponding values for GGGTAAGGAAACCTACCC (((((.(....).))))) are -30.6 kcal/mol and 42.9 °C.
The matching figures for GCTACCCGAAAGGGAAGC (((.(((....))).))): -32.5 kcal/mol and 58.6 °C.
The corresponding values for GGTTTCGGAAACGAAGCC ((.((((....)))).)) are -28.2 kcal/mol and 51.4 °C.
Consider GTGCACGGAAACACGCAC ((((..(....)..)))), for which, in series [1], the folding enthalpy is -29.2 kcal/mol. For the same sequence, the Tm in series [2] came out at 41.1 °C.
The corresponding values for GCGGAACCCCGC ((((....)))) are -21 kcal/mol and 51.3 °C.
For GAGCGGCGAAAGCCCCTC (((.(((....))).))), the folding enthalpy in series [1] is -14.1 kcal/mol. Further, the Tm in series [2] stood at 46.7 °C.
The corresponding values for GAGTGTGGAAACACGTTC ((..(((....)))..)) are -12.2 kcal/mol and 42.9 °C.
The corresponding values for GGTTGCGGAAACACAACC (((((.(....).))))) are -40 kcal/mol and 48.4 °C.
For GAGCGAGCGAAAGCTCTC (((..(((....)))))), the folding enthalpy in series [1] is -8.27 kcal/mol. The Tm in series [2] was determined as 35.5 °C.
The matching figures for GCCTCGCGAAAGCAAGGC ((((.((....)).)))): -30 kcal/mol and 65.1 °C.
The corresponding values for GCGTAAGGAAACTTATGC ((.((((....)))).)) are -31.2 kcal/mol and 45.6 °C.
The matching figures for GCGTTGGGAAACCGATGC ((.(.((....)).).)): -25.9 kcal/mol and 44 °C.
For GCAGGGGGAAACCCCTAC (.(((((....))))).), the folding enthalpy in series [1] was -14.2 kcal/mol. The Tm in series [2] is 35.4 °C.
For GTGACAGGAAACTATCAC ((((.((....)).)))), in series [1], the folding enthalpy is -19.4 kcal/mol. In series [2], the Tm was determined as 33.2 °C.
With GCAATGGGAAACCATCGC ((.((((....)))).)), in series [1], the folding enthalpy was -28.8 kcal/mol. In series [2], the Tm was 42.1 °C.
